From PubChem BioAssay
An excerpt weighted towards active compounds, which were near 1.8% of everything screened.
APJ agonist: activates the human apelin receptor APJ. P35414. hit rate 0.11% among 330,000. CHO-K1 APJ PathHunter beta-arrestin, luminescence; 0% DMSO wells, 100% apelin. AID 2520. activation, % at 20 µM;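 active = activation more than six SD over the plate average, tested at 20 µM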;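 also: 0% = DMSO alone and 100% = apelin-13 at 10 nM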
Target sequence (P35414 whole entry, looked up): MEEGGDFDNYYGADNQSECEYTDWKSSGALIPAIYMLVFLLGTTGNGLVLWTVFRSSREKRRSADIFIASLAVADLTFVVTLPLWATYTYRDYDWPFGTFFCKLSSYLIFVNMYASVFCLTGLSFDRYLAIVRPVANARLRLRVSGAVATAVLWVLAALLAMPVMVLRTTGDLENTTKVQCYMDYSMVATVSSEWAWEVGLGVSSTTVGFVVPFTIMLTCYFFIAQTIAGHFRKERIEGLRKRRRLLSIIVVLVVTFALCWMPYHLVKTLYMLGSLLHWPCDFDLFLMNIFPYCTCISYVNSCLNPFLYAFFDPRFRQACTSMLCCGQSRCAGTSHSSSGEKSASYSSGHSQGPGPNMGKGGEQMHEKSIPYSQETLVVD
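Test system: CHO-K1 APJ beta-arrestin complementation cell line | Compound: Single test compound dose, 20 µM final, 1% DMSO | Incubation: Compound 90 min 25 °C, reagent 1 h | Measured by: beta-gal luminescence | Read-out basis: APJ–arrestin association signal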
CXCR6 inh: blocks human CXCR6 beta-arrestin recruitment. inhibition, % at 20 µM. CHO-K1 PathHunter CXCR6 beta-arrestin, luminescence. O00574. hit rate 0.36% among 360,000; in the data active = inhibition above about 34%, passing the limit was not always enough;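 also: antagonist mode with CXCL16 agonist at 10 nM final; 0% = 10 nM CXCL16 with DMSO and 100% = unstimulated wells without agonist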
CCR6 antagonist: blocks CCL20-driven beta-arrestin recruitment at human CCR6; P51684; CHO-K1 CCR6 PathHunter beta-arrestin, luminescence, CCL20-stimulated; inhibition, % at 20 µM; hit rate 0.49% among 340,000;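 active = compounds whose inhibition of the agonist-driven luminescence signal at 20 µM reaches about 50%, limit read from the data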;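 also: cells stimulated with CCL20 at 14 nM final; plate controls were DMSO with CCL20 for no effect and DMSO without agonist for full effect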
Beta2AR agonist: human beta-2 adrenergic receptor agonism by FAP. P07550. Am2.2-beta2AR cells, FAP receptor internalization, flow cytometry. response, % (concentration not given with the values). hit rate 0.43% among 340,000;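 active = response above a set limit, near 3 SD of response in nonfluorescent compounds, cut at about 42% in these data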
APJ antagonist: APJ receptor antagonism; CHO-K1 APJ beta-arrestin complementation, luminescence; inhibition, % at 20 µM; hit rate 0.32% among 330,000;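 active = inhibition above about 40% at 20 µM, limit read from the data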;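 also: cells challenged with 10 nM apelin-13 agonist together with compound; plate controls were apelin-13 plus DMSO wells for no effect and DMSO wells lacking apelin-13 for full effect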
EBI2 antag: blocks human EBI2 receptor beta-arrestin signaling. hit rate 0.81% among 360,000. inhibition, % at 5 µM. AID 651636. P32249. EBI2 beta-arrestin recruitment, luminescence, 7a,25-OHC stimulated; in the data active = inhibition above about 38%;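 also: enzyme fragment complementation signal reports receptor beta-arrestin coupling in cells; 0% = agonist plus DMSO wells and 100% = wells without agonist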
EBI2 conf: confirmation of human EBI2 receptor antagonists; EBI2 beta-arrestin luminescence, 7a,25-OHC antagonism; AID 651997; inhibition, % at 5 µM; shares compounds with EBI2 antag; hit rate 29% among 2,400;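 active = inhibition of at least 50%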
EBI2 ag: activates EBI2, counter-screen for EBI2 antagonists; shares compounds with EBI2 antag; EBI2-expressing cells, agonist mode, luminescence, 60 min; 0% vehicle, 100% 7α,25-dihydroxycholesterol control; activation, % at 5 µM; 2,400 tested, under 10 active;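 active = activation of at least 50%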
bGal counter: counter-screen for EBI2 antagonists: E. coli beta-galactosidase inhibition | inhibition, % at 5 µM | hit rate 1% among 2,400 | shares compounds with EBI2 antag | AID 652176 | purified beta-galactosidase, luminescent Galacton Star, 15 min;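 active = replicate-average signal at least 3 plate SD below neutral wells, shown as high inhibition, flagging enzyme-inhibiting false positives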;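 also: 0% = DMSO wells with enzyme and 100% = wells lacking enzyme; higher means stronger loss of beta-gal luminescence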
Active calls of the source: *; · = no result given.

SMILES	APJ agonist	CXCR6 inh	CCR6 antagonist	Beta2AR agonist	APJ antagonist	EBI2 antag	EBI2 conf	EBI2 ag	bGal counter
O=C(Nc1ccc(Br)cc1)C1CCN(C(=O)c2ccc(F)cc2)CC1	0	0	-7	3	7	6	·	·	·
COc1ccccc1/C=N/NC(=O)NC12CC3CC(CC(C3)C1)C2	-4	-6	9	-3	-36	47*	41	1	4
CCOCCC(=O)Nc1ccc2c(c1)c(=O)n(C)n2C/C=C/c1ccccc1	·	-5	·	·	·	-5	·	·	·
COc1ccc([C@H]2[C@H](C(=O)C(C)(C)C)N3N=Cc4ccccc4C3[C@]23N=C(c2ccccc2)OC3=O)cc1 (some centres not stated)	-1	3	21	-13	7	-1	·	·	·
O=C(c1cc2ccccc2o1)N1CCN(c2ncccn2)CC1	-4	-2	5	4	-1	59*	34	-1	-11
S=C1NC[C@H](c2ccccc2)N1CCCCC1CCCCC1	-4	-7	25	-5	2	46*	33	0	7
O=C(c1cc(-c2ccccc2)on1)N1CCN(Cc2ccc3c(c2)OCO3)CC1	1	-4	5	-5	15	50*	7	1	4
CNC(=S)N1N=C(c2cccs2)CC1c1ccc(OC)cc1 (configuration not stated)	1	-8	-1	4	12	13	·	·	·
Cc1ccc(C(=O)N2CCN(c3ccc([N+](=O)[O-])c(NCc4ccco4)c3)CC2)cc1	-4	8	15	18	-8	42*	13	-1	-6
COc1cc(C=O)c(Br)cc1OCc1ccc(C)cc1	-2	-1	-3	8	-2	-2	·	·	·
O=C(COc1ccccc1)N1CCN(S(=O)(=O)c2ccc(Br)cc2)CC1	2	1	16	-5	8	64*	38	0	-15
COc1cc(/C=N/NC(=O)CSc2cc(C)c(Br)cc2C)ccc1O	3	-20	-8	4	-1	59*	9	-1	-14
Cc1cc(C)c2cc(C(=O)N3CCC(Cc4ccccc4)CC3)[nH]c2c1	-2	4	11	-1	-16	64*	41	2	-10
Cc1nnc(SC(C)C(=O)NCC2CCCO2)s1 (configuration not stated)	-4	5	1	0	2	0	·	·	·
COc1cccc(N2CCN(C(=O)c3cc4c(s3)-c3ccccc3OC4)CC2)c1	0	6	0	-11	9	42	·	·	·
Cc1ccc(/C=N/NC(=O)Cc2cccn2C)cc1	0	-8	10	2	0	46*	32	-1	-12
CCN(CC)S(=O)(=O)c1cc(NC(=O)c2ccc3c(c2)NC(=O)C(C)S3)ccc1C (configuration not stated)	3	-10	14	12	-6	5	·	·	·
Cc1cc(Br)ccc1OCC(=O)NNC(=O)Cc1ccccc1	2	-8	22	0	15	46*	25	1	3
c1ccc(C2=NN(c3ccccc3)CC2)cc1	-5	-6	14	1	5	-3	·	·	·
O=C1C=C(c2cccc(Br)c2)C[C@@H](c2ccc(Cl)cc2)C1	-4	-10	19	5	7	46*	13	0	-13
N#C/C(=C/C1=C(N2CCOCC2)C(=C/c2ccc(Cl)cc2Cl)/CC1)C(=O)Nc1ccccc1F	·	11	43	-123	·	18	·	·	·
CCc1nc2ccc(C(=O)NCCc3c[nH]c4ccccc34)cn2c1N(C=O)CCC(C)C	·	-2	·	·	·	27	·	·	·
CCCCc1c(-c2ccccc2)ncn1CCc1ccccc1OC	·	-3	·	·	·	8	·	·	·
CCCCCCCCN1C(=O)[C@H](CC(=O)N2CCSCC2)C[C@@]2(C(=O)OC)CC(C)(C)CC=C12	·	·	·	·	·	21	·	·	·
CC1=NN(c2ccc(C)cc2)C(=O)/C1=C\c1ccc(Br)s1	-2	-1	12	-3	-15	38	·	·	·
SMILES	APJ agonist	CXCR6 inh	CCR6 antagonist	Beta2AR agonist	APJ antagonist	EBI2 antag	EBI2 conf	EBI2 ag	bGal counter
Cc1ccc2[nH]c(C(=O)N3CCN(C=O)CC3)cc2c1	-2	-4	-9	0	-1	75*	28	1	10
O=C(Nc1ccc(Oc2ccccc2)nc1)C1CCCCN1Cc1ccco1 (configuration not stated)	-1	-5	15	23	4	54*	25	0	4
CCOc1ncccc1C(=O)OCc1cc(=O)oc2c(C)c(C)ccc12	·	0	-4	1	·	9	·	·	·
O=C(c1ccc2c(c1)OCO2)N1CCN(S(=O)(=O)c2ccccc2)CC1	-2	-15	-2	-4	-39	3	·	·	·
Cc1ccc(CCNC(=O)C23CN(Cc4ccccc4)CC2C(c2cccc([N+](=O)[O-])c2)=NO3)cc1 (configuration not stated)	-1	5	5	-1	2	63*	43	2	7
Cc1cccc(C(=O)OCC(=O)N2CCCC2=O)c1O	-4	0	3	8	-12	4	·	·	·
O=C1N=c2ccccc2=C1c1[nH]c(=S)[nH]c1O	-2	8	10	-4	9	-13	·	·	·
C[C@@H](c1ccccc1)N1C[C@H]2CCCN2c2cc(Br)ccc2S1(=O)=O	·	1	24	3	·	10	·	·	·
O=C(Nc1ccc(Oc2ccccc2)nc1)C1CCCCN1Cc1ccc(OCCO)cc1 (configuration not stated)	10	-10	2	-5	-22	66*	42	-1	12
